Data published in ChEMBL document CHEMBL4028876, “Discovery of a Novel Piperidine-Based Inhibitor of Cholesteryl Ester Transfer Protein (CETP) That Retains Activity in Hypertriglyceridemic Plasma” (J Med Chem, 2017).
pIC50: −log10 of the molar value. One block for each compound: values may come before it.

Assays:
NCI-H295R = test: Toxicty in human NCI-H295R cells assessed as increase in aldosterone levels at 0.1 to 10000 nM after 24 hrs by scintillation proximity assay; format: toxicity, cell-based; conditions: 10 µM
Rattus norvegicus [1] = test: Toxicity in cannulated Sprague-Dawley rat assessed as increase in mean arterial pressure at 5 mg/kg, iv by blood pressure transducer based method; format: organism-based; conditions: in vivo
Rattus norvegicus [2] = test: Toxicity in cannulated Sprague-Dawley rat assessed as increase in plasma aldosterone levels at 5 mg/kg, iv by radioimmunoassay; format: organism-based; conditions: in vivo
[3] = 1-Octanol-phosphate buffered saline partition coefficient, log D of compound at […] by tandem mass spectrometry method; format: physicochemical
[4] = target: T1, Cholesteryl ester transfer protein (Homo sapiens, UniProt P11597); test: Inhibition of CETP in human plasma measured every 30 mins for 120 mins by fluorescence method
T1 sequence (P11597 whole entry): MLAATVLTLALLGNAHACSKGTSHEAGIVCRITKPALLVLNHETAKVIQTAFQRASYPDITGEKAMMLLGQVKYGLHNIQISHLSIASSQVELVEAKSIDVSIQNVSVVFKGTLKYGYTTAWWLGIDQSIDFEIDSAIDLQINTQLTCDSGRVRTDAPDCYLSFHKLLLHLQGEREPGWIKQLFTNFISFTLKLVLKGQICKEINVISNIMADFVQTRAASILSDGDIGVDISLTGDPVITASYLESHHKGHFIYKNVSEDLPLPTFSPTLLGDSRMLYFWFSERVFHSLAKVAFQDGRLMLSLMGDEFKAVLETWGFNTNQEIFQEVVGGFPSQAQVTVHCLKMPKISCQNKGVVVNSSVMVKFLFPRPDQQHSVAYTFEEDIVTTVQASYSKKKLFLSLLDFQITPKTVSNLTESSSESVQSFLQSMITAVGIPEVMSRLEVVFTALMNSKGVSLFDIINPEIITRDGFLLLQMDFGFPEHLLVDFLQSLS
Summary of the method: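 Pooled EDTA plasma from healthy male donors (final 50%) with compound in DMSO (final 1%). The reaction is started with fluorescent donor solution. Activity is the 30–90 min slope. IC50 is fitted to duplicate wells by a logistic equation.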

Cytochrome P450 3A4 [5] = target: T2, Cytochrome P450 3A4 (Homo sapiens, UniProt P08684); test: Inhibition of CYP3A4 (unknown origin) in the presence of testosterone; format: ADME
[6] = Clearance in Sprague-Dawley rat plasma at 1 mg/kg, iv or 3 mg/kg, po by LC-ESI-MS/MS analysis; format: ADME, organism-based
Summary of the method: (§1)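 Conscious 7-week-old male Sprague-Dawley rats on standard diet with free water. Dosing is 1 mg/kg iv bolus in N-methylpyrrolidin-2-one/PEG 200, or 3 mg/kg oral suspension in 0.5% aqueous methylcellulose. Blood is sampled at various time points after administration.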

Cytochrome P450 2C9 = Cytochrome P450 2C9 (Homo sapiens, UniProt P11712); test: Inhibition of CYP2C9 (unknown origin); format: ADME
[7] = AUC (infinity) in Sprague-Dawley rat at 1 mg/kg, iv or 3 mg/kg, po by LC-ESI-MS/MS analysis; format: ADME, organism-based; conditions: in vivo; summary of the method: as §1
Cytochrome P450 3A4 [8] = target: T2, Cytochrome P450 3A4; test: Inhibition of CYP3A4 (unknown origin) in the presence of midozolam; format: ADME
[9] = Oral bioavailability in Sprague-Dawley rat at 3 mg/kg by LC-ESI-MS/MS analysis; format: ADME, organism-based; conditions: in vivo; summary of the method: as §1
[10] = Volume of distribution in Sprague-Dawley rat at 1 mg/kg, iv or 3 mg/kg, po by LC-ESI-MS/MS analysis; format: ADME, organism-based; conditions: in vivo; summary of the method: as §1
Cytochrome P450 2D6 = Cytochrome P450 2D6 (Homo sapiens, UniProt P10635); test: Inhibition of CYP2D6 (unknown origin); format: ADME
[11] = Half life in Sprague-Dawley rat at 1 mg/kg, iv or 3 mg/kg, po by LC-ESI-MS/MS analysis; format: ADME, organism-based; conditions: in vivo; summary of the method: as §1

Sequence of Cytochrome P450 2C9 (P11712 whole entry): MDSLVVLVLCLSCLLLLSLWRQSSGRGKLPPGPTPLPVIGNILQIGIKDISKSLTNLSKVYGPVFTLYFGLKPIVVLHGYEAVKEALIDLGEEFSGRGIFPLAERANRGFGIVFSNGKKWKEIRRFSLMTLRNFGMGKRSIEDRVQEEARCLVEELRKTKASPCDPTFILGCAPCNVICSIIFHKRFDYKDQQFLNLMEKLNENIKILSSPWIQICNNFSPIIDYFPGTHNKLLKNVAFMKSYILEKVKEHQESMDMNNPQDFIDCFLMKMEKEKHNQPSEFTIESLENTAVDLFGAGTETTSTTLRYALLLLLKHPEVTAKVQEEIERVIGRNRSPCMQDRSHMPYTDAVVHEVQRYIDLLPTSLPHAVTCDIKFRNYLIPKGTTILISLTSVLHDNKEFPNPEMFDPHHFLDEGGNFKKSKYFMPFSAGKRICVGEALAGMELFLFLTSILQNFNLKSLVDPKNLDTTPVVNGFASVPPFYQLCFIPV
Sequence of Cytochrome P450 2D6 (P10635 whole entry): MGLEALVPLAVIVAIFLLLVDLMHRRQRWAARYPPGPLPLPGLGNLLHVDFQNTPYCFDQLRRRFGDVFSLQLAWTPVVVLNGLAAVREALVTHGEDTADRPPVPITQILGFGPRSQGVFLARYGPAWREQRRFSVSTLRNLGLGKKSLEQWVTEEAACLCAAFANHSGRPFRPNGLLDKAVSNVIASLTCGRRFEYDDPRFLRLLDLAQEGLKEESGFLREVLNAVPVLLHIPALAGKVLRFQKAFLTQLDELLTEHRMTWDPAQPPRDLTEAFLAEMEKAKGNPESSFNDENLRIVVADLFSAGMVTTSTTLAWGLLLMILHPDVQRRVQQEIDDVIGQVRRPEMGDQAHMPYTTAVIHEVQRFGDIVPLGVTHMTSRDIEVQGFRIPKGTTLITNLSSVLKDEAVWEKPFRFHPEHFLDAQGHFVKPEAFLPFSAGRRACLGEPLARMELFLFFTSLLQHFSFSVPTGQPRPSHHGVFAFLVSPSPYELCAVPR
T2 sequence (P08684 whole entry): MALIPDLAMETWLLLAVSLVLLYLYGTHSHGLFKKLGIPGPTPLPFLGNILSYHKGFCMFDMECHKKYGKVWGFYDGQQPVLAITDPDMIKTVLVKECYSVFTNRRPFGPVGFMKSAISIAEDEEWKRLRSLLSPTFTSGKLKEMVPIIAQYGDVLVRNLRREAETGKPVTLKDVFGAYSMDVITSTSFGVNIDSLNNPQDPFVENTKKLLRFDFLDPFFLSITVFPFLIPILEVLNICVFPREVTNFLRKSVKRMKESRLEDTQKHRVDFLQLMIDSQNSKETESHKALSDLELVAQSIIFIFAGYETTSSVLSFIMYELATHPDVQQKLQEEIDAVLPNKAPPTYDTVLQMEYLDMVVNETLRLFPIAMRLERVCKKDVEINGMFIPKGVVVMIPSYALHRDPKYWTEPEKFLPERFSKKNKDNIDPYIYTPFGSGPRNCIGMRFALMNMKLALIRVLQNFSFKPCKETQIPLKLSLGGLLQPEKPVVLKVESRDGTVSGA

- logD [3]: > 4
Compound: CCOC(=O)N1c2ccc(C(F)(F)F)cc2[C@@H](N(Cc2cc(C(F)(F)F)cc(C(F)(F)F)c2)C(=O)OC)C[C@H]1CC [TORCETRAPIB]
- Activity (NCI-H295R): Toxic
- Activity (Rattus norvegicus [1]): Toxic
- Activity (Rattus norvegicus [2]): Toxic

- pIC50 [4]: 7.11
Compound: CC[C@@H]1C[C@H](N(Cc2cc(C(F)(F)F)cc(C(F)(F)F)c2)c2ncc(Br)cn2)C[C@H](Cc2ccccc2)N1C(=O)OC(C)(C)C

- pIC50 [4]: 6.62
Compound: CC[C@@H]1C[C@H](N(Cc2cc(Cl)cc(C(F)(F)F)c2)c2ncc(Br)cn2)C[C@H](Cc2ccccc2)N1C(=O)OC(C)(C)C (racemic)

- pIC50 [4]: 5.89
Compound: CC[C@@H]1C[C@H](N(Cc2cc(C(F)(F)F)cc(C(F)(F)F)c2)C(=O)OC)C[C@H](CC)N1C(=O)OC(C)(C)C

- pIC50 [4]: 5.32
Compound: CCNC(=O)N1[C@H](CC)C[C@H](N(Cc2cc(C(F)(F)F)cc(C(F)(F)F)c2)c2ncc(Br)cn2)C[C@@H]1Cc1ccccc1 (racemic)

- pIC50 [4]: 5.39
- logD [3]: > 6
Compound: CCC(CC)CC1(C(=O)Nc2ccccc2SC(=O)C(C)C)CCCCC1 [DALCETRAPIB]

- IC50 (Cytochrome P450 3A4 [5]): > 50000 nM
- clearance [6]: 1.67 mL/min/kg
- IC50 (Cytochrome P450 2C9): > 50000 nM
- AUC(0-inf) [7]: 0.456 µM·h
- IC50 (Cytochrome P450 3A4 [8]): > 50000 nM
- bioavailability [9]: 3%
- Vd [10]: 0.7 L/kg
- IC50 (Cytochrome P450 2D6): > 50000 nM
- half-life [11]: 7.4 h
- pIC50 [4]: 7.22
Compound: CC[C@@H]1C[C@H](N(Cc2cc(C(F)(F)F)cc(C(F)(F)F)c2)c2ncc(N3CCOCC3)cn2)C[C@H](Cc2ccccc2)N1C(=O)OC(C)(C)C

- IC50 (Cytochrome P450 3A4 [5]): > 50000 nM
- clearance [6]: 1.5 mL/min/kg
- IC50 (Cytochrome P450 2C9): > 50000 nM
- AUC(0-inf) [7]: 28.5 µM·h
- IC50 (Cytochrome P450 3A4 [8]): 25000 nM
- bioavailability [9]: 58%
- Vd [10]: 0.67 L/kg
- IC50 (Cytochrome P450 2D6): > 50000 nM
- half-life [11]: 5.6 h
- pIC50 [4]: 6.82
Compound: CC[C@@H]1C[C@H](N(Cc2cc(C(F)(F)F)cc(C(F)(F)F)c2)c2ncc(N3CCOCC3)cn2)C[C@H](CC)N1C(=O)O[C@H]1CC[C@H](C(=O)O)CC1

- pIC50 [4]: 6.70
Compound: CC[C@@H]1C[C@H](N(Cc2cc(C(F)(F)F)cc(C(F)(F)F)c2)c2ncc(Br)cn2)C[C@H](Cc2ccccc2)N1C(=O)OC(C)C (racemic)

- pIC50 [4]: < 5.00
Compound: CC[C@@H]1C[C@H](N(Cc2cc(OC)cc(C(F)(F)F)c2)c2ncc(Br)cn2)C[C@H](Cc2ccccc2)N1C(=O)OC(C)(C)C (racemic)

- pIC50 [4]: 6.11
Compound: CC[C@@H]1C[C@H](N(Cc2cc(C(F)(F)F)cc(C(F)(F)F)c2)C(=O)OC)C[C@H](Cc2ccccc2)N1C(=O)OC(C)(C)C (racemic)

- pIC50 [4]: 6.80
Compound: CC[C@@H]1C[C@H](N(Cc2cc(C(F)(F)F)cc(C(F)(F)F)c2)c2ncc(Br)cn2)C[C@H](Cc2ccccc2)N1C(=O)OC(C)(C)C (racemic)

- IC50 (Cytochrome P450 3A4 [5]): > 50000 nM
- clearance [6]: 10 mL/min/kg
- IC50 (Cytochrome P450 2C9): 6600 nM
- AUC(0-inf) [7]: 2.75 µM·h
- IC50 (Cytochrome P450 3A4 [8]): 2200 nM
- bioavailability [9]: 35%
- Vd [10]: 2.35 L/kg
- IC50 (Cytochrome P450 2D6): > 30000 nM
- half-life [11]: 4.6 h
- pIC50 [4]: 7.22
Compound: CC[C@@H]1C[C@H](N(Cc2cc(C(F)(F)F)cc(C(F)(F)F)c2)c2ncc(N3CCOCC3)cn2)C[C@H](CC)N1C(=O)OC(C)C

- pIC50 [4]: 6.29
Compound: CCCC(=O)N1[C@H](CC)C[C@H](N(Cc2cc(C(F)(F)F)cc(C(F)(F)F)c2)c2ncc(Br)cn2)C[C@@H]1Cc1ccccc1 (racemic)

- pIC50 [4]: 6.79
Compound: CC[C@@H]1C[C@H](N(Cc2cc(C(F)(F)F)cc(C(F)(F)F)c2)c2ncc(N3CCOCC3)cn2)C[C@H](Cc2ccccc2)N1C(=O)OC(C)(C)C (racemic)

- pIC50 [4]: 7.15
Compound: CC[C@@H]1C[C@H](N(Cc2cc(C(F)(F)F)cc(C(F)(F)F)c2)c2ncc(OC)cn2)C[C@H](Cc2ccccc2)N1C(=O)OC(C)(C)C (racemic)

- pIC50 [4]: 6.96
- logD [3]: 5.7
Compound: Cc1cc(C)c2c(c1)[C@@H](N(Cc1cc(C(F)(F)F)cc(C(F)(F)F)c1)c1nnn(C)n1)CCCN2C[C@H]1CC[C@H](C(=O)O)CC1 [EVACETRAPIB]
